In brackets after ≈: the same amount, converted by molar mass.
How the values were obtained:
[1] = Reversal of multidrug resistance in human 2780AD cells assessed as increase in vincristine accumulation at 1 ug/ml relative to verapamil; format: functional, A2780 ADR
[2] = Reversal of multidrug resistance in human 2780AD cells assessed as increase in vincristine accumulation at 10 ug/ml relative to verapamil; format: functional, A2780 ADR
P388 [3] = test: Antitumor activity against vincristine-resistant mouse P388 cells implanted in CDF1 mouse at 0.2 mg/kg assessed as median survival time relative to control; format: functional
In short: (§1)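 CDF1 mice were implanted i.p. with P388/VCR (vincristine-resistant) leukemia cells on day 0. Vincristine was given i.p. daily for 5 days, alone or together with a taxoid at 200 mg/kg. There were 5 mice per group. T/C (%) is the median survival time of treated mice divided by that of untreated control mice.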

P388 [4] = test: Antitumor activity against vincristine-resistant mouse P388 cells implanted in CDF1 mouse at 0.1 mg/kg assessed as median survival time relative to control; format: functional; in short: as §1
KB = test: Cytotoxicity against human KB cells; format: functional, cell-based

## C=C1[C@@H](OC(=O)/C=C/c2ccccc2)CC[C@@]2(C)[C@@H](OC(C)=O)[C@H](OC(C)=O)[C@@]34O[C@]3(C)C(=O)C[C@@H]([C@@H](OC(C)=O)[C@H]12)C4(C)C
[1]
  Activity: 142%

## C=C1[C@@H](OC(=O)/C=C/c2ccccc2)CC[C@@]2(C)[C@@H](OC(C)=O)[C@H](OC(C)=O)C3=C(C)C(=O)C[C@@H]([C@@H](O)[C@H]12)C3(C)C
[2]
  Activity: 191%

## C=C1[C@@H](OC(=O)/C=C/c2ccccc2)CC[C@@]2(C)[C@@H](OC(C)=O)[C@H](OC(C)=O)[C@@]34[C@H](C)C(=O)C[C@@](O)([C@@H](OC(C)=O)[C@@]132)C4(C)C
[1]
  Activity: 204%

## CC[C@]1(O)C[C@H]2CN(CCc3c([nH]c4ccccc34)[C@@](C(=O)OC)(c3cc4c(cc3OC)N(C=O)[C@H]3[C@@](O)(C(=O)OC)[C@H](OC(C)=O)[C@]5(CC)C=CCN6CC[C@]43[C@@H]65)C2)C1 [VINCRISTINE]
P388 [3]
  T/C: 110%
P388 [4]
  T/C: 92%

## C=C1[C@@H](OC(=O)/C=C/c2ccccc2)C[C@H](OC(C)=O)[C@@]2(CO)[C@@H](OC(C)=O)[C@H](OC(C)=O)[C@]3(O)[C@@]4(C)CO[C@]3(C)C(=O)C[C@H]4[C@@H](OC(C)=O)[C@H]12 [TAXUSPINE S]
KB
  IC50: 80 ng/mL (≈ 112 nM)

## C=C1[C@@H](OC(=O)/C=C/c2ccccc2)CC[C@@]2(C)[C@@H](O)[C@H](OC(C)=O)C3=C(C)C(=O)C[C@@H]([C@@H](OC(C)=O)[C@H]12)C3(C)C
[2]
  Activity: 185%
KB
  IC50: 80 ng/mL (≈ 142 nM)

## CCCCCC(=O)N[C@@H](c1ccccc1)[C@@H](O)C(=O)O[C@H]1C[C@@]2(O)[C@@H](OC(=O)c3ccccc3)[C@@H]3[C@]4(OC(C)=O)CO[C@@H]4C[C@H](O)[C@@]3(C)C(=O)[C@H](OC(C)=O)C(=C1C)C2(C)C [TAXOL C]
KB
  IC50: 1.5 ng/mL (≈ 1.77 nM)

## CC(=O)O[C@@]12CO[C@@H]1C[C@@H](O)[C@@]1(C)C(=O)[C@H](O)C3=C(C)[C@@H](OC(=O)[C@H](O)[C@@H](NC(=O)c4ccccc4)c4ccccc4)C[C@@](O)([C@@H](OC(=O)c4ccccc4)[C@H]21)C3(C)C
KB
  IC50: 1.5 ng/mL (≈ 1.85 nM)

## CCCC(=O)N[C@@H](c1ccccc1)[C@@H](O)C(=O)O[C@H]1C[C@@]2(O)[C@@H](OC(=O)c3ccccc3)[C@@H]3[C@]4(OC(C)=O)CO[C@@H]4C[C@H](O)[C@@]3(C)C(=O)[C@H](OC(C)=O)C(=C1C)C2(C)C [TAXCULTIN]
KB
  IC50: 1.5 ng/mL (≈ 1.83 nM)

## C/C=C(\C)C(=O)N[C@@H](c1ccccc1)[C@@H](O)C(=O)O[C@H]1C[C@@]2(O)[C@@H](OC(=O)c3ccccc3)[C@@H]3[C@]4(OC(C)=O)CO[C@@H]4C[C@H](O)[C@@]3(C)C(=O)[C@H](OC(C)=O)C(=C1C)C2(C)C [CEPHALOMANNINE]
KB
  IC50: 1.5 ng/mL (≈ 1.8 nM)

Reference: ChEMBL document CHEMBL1138436, “Biological activity and chemistry of taxoids from the Japanese yew, Taxus cuspidata” (J Nat Prod, 2004)
